Xi reactivation: reactivates the inactive X chromosome in mouse fibroblasts. XiGFP mouse fibroblasts, % GFP-positive cells imaging, 3 d; cells co-treated with 5-aza-dC sensitizer; scaled so ellipticine positive control = 100%. activation, % at 7.58 µM. hit rate 0.055% among 360,000;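 active means mean normalized replicate activation at least 10% and every replicate at or above 10%; inconclusive means only one of the two criteria met; inactive means mean below 10% and not all replicates reach 10%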;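 further: 0% = median of on-plate neutral control wells and 100% = ellipticine 6 µM median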
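assay system = SV40-immortalized XiGFP fibroblast cells, line 68-5-11 | buffer or medium = DMEM plus 5-aza-dC sensitizer | doses = single-point pinned compound dosing | times = 3-day compound exposure, then 15 min fixation at room temperature | benchmarks = positive control ellipticine, 6 µM final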
RAD52 inh: inhibitors of human RAD52 DNA annealing. P43351. recombinant RAD52 DNA annealing, FRET fluorescence. inhibition, % at 18.7 µM. hit rate 0.46% among 360,000. AID 651710;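 active means every replicate showing at least 50% inhibition; inconclusive means mean inhibition at least 50% but not in every replicate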
Casp6 inh: inhibitors of human caspase-6. hit rate 0.53% among 350,000. inhibition, % at 12.5 µM. purified caspase-6, Z-VEID-R110 cleavage fluorescence;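 active means mean inhibition across replicates at least about 35%, with every replicate also reaching that limit, limit read from the data; inconclusive means only one of the two criteria met; inactive means neither criterion met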;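 further: 0% = median of neutral control wells and 100% = no fluorescence left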
S100A4 inh HTS: S100A4-myosin IIA interaction inhibition. P26447. S100A4/TAMRA-MyoIIA peptide fluorescence polarization. inhibition, % at 10.7 µM. hit rate 0.14% among 360,000;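 active means mean inhibition of at least 70% across replicates, with every replicate also reaching that level; inconclusive means mean inhibition reaches 70% but some replicates fall short; inactive means mean inhibition below 70%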
Target sequence (P26447 whole entry, looked up): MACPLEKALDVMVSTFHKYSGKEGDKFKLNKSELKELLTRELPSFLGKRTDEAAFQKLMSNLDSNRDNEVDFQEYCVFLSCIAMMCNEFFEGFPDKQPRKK
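Test system: S100A4 monomer protein; Medium: HEPES pH 7.2 with CaCl2, KCl, NaCl, DTT, Triton; Probe or stimulus: TAMRA-labelled myosin IIA heavy-chain peptide probe, 5 nM; Doses: one dose per compound; Times: polarization read 5 min after assay mix addition, stable 5–60 min; Benchmarks: neutral control DMSO, positive control TFP.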
AF4-AF9 inh: blocks AF4 peptide binding to human AF9. inhibition, % at 10 µM. hit rate 0.47% among 350,000. P42568. AlphaScreen, biotin-AF4 peptide binding to FLAG-AF9;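 active means every replicate reaching a set inhibition limit, whatever the replicate mean, cut at about 25% in these data; inconclusive means mean inhibition reaches that limit but some replicates miss it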;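 further: 0% = plate neutral control median and 100% = total signal loss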
Target sequence (P42568 whole entry, looked up): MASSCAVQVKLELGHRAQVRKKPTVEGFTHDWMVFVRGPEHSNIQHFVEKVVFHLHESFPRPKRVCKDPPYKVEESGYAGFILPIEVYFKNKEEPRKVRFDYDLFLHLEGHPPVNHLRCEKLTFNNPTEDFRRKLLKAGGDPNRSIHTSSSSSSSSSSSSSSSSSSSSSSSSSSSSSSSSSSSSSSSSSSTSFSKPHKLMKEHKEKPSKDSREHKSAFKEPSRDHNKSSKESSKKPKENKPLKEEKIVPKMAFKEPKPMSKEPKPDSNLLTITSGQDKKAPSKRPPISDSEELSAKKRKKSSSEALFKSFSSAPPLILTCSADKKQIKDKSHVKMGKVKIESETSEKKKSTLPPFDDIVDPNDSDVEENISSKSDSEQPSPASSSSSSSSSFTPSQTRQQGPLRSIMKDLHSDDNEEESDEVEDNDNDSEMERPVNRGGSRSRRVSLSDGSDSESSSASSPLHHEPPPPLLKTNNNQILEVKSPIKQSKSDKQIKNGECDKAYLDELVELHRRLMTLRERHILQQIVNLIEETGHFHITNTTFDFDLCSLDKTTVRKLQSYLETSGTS
RAD54 inh: blocks human RAD54 Holliday junction branch migration; Q92698; FAM/BHQ fluorescence; inhibition, % at 10.4 µM; hit rate 0.14% among 360,000; AID 602329;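 active means mean normalized replicate activity at least 40 and at least half of replicates scoring 40 or more; inconclusive means only one of the two criteria met; inactive means mean below 40 and under half of replicates reaching 40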;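 further: 0% = median of neutral control wells and 100% = median of positive control wells; inhibitors cause a drop in the FAM fluorescence signal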
Starred values were filed as active, the others as inactive; ? = inconclusive; . = no result given; + = active, no number; ! = not active in a repeat. Shown are actives, neighbours in structure and some others; about 1.3% of the full set was active somewhere.

SMILES	Xi reactivation	RAD52 inh	Casp6 inh	S100A4 inh HTS	AF4-AF9 inh	RAD54 inh
C/C=C/c1ccccc1[C@H]1[C@@H](C#N)N(c2ncc(CC)s2)[C@@H]1CO	0.0	64.6*	2.6	2.4	3.0	.
CCOc1ccc2nc(C)cc(Nc3cccc([N+](=O)[O-])c3)c2c1	0.2	12.0	3.5	-0.3	3.1	.
CC1(C(=O)NNC(=O)c2ccc(=O)oc2)CC1Br (stereo not given)	0.2	-307.9	41.5*	-8.2	-0.9	-3.8
Cc1cc(C(=O)CN2C(=O)C(=O)N(Cc3ccccc3)C2=O)c(C)n1Cc1ccccc1	-0.6	-7.9	2.4	12.0	0.5	4.3
COCC(=O)N(C)C[C@@H]1Oc2ncc(C#Cc3ccccc3)cc2C(=O)N([C@H](C)CO)C[C@@H]1C	-1.1	-8.3	1.2	-27.3	-1.6	12.3
CO[C@H]1CN(C)C(=O)c2ccc(NS(C)(=O)=O)cc2OC[C@H](C)N(C(=O)C2CCC2)C[C@@H]1C	-0.5	0.8	0.8	24.6	-1.8	2.7
Cc1ccc(NC2=CC(=O)C(=O)c3ccccc32)c(C)c1	0.5	-3.7	19.3	1.2	1.5	-2.1
Cc1nc(NC(=O)COC(=O)/C=C/c2ccco2)c(Cl)cc1Cl	0.0	-81.3	49.5*	-16.0	-1.6	-12.5
C[C@H]1CCCCO[C@@H](CN(C)Cc2ccncc2)[C@@H](C)CN([C@@H](C)CO)C(=O)c2cc(NC(=O)C3CCCCC3)ccc2O1	0.5	-14.7	1.3	1.4	1.2	-6.3
O=C(CC(F)(F)F)N1C[C@H]2[C@@H](c3ccccc31)[C@@H](CO)N2CC1CCCCC1	0.4	-2.1	1.3	-4.0	-14.8	-3.5
CCN(c1ccccc1)c1cc2ccccc2c(=O)[nH]1	0.0	-5.6	64.6*	3.0	2.3	1.5
O=C(O)CCN1C(=O)/C(=C\c2cccc(OCC(=O)Nc3ccc(Cl)cc3)c2)SC1=S	0.1	-25.9	13.5	2.4	-22.7	5.2
C/C=C/c1cnc2c(c1)C(=O)N([C@H](C)CO)C[C@H](C)[C@@H](CN(C)Cc1ccncc1)O2	-0.4	-4.1	-0.2	-4.7	-6.2	-5.8
O=C1CN(Cc2ccccc2)C[C@H]2[C@H](c3ccc(-c4ccccc4F)cc3)[C@H](CO)N12	0.0	-2.2	1.5	4.7	0.9	.
Cc1ccc(-c2nc(NCc3ccco3)c3ccccc3n2)cc1	0.0	-80.4	-2.0	-1.6	-4.2	.
Cc1c(OCC(=O)NCCCN2CCCC2=O)ccc2c3c(c(=O)oc12)CCC3	0.1	-8.0	-2.0	+	-2.6	4.7
O=C(O)CCCC[C@@H]1SC[C@@H]2NC(=O)N[C@@H]21	.	-6.9	-5.3	-5.6	97.4*	3.9
CC(C)CC#Cc1cnc2c(c1)C(=O)N([C@@H](C)CO)C[C@@H](C)[C@@H](CN(C)C(=O)Nc1ccccc1F)O2	-0.2	6.2	-3.0	2.5	1.2	-5.8
C[C@@H]1CN([C@@H](C)CO)C(=O)c2cccc(NC(=O)Nc3ccccc3)c2O[C@H]1CN(C)S(=O)(=O)c1ccc(F)cc1	0.0	12.2	0.6	7.2	4.2	-7.5
ON=C1c2ccccc2-c2ccccc21	0.9	1.5	-2.7	1.0	-1.0	2.0
CN(C)CCNc1ccc(-c2nn(C)c(=O)c3ccccc23)cc1[N+](=O)[O-]	0.1	-15.6	0.1	-2.3	3.8	.
COc1cc(/C=C(\C#N)c2nc3ccccc3o2)ccc1O	18.0*	-344.4	0.0	-8.5	-10.4	-240.8
Cc1ccc(C(=O)NCCN2C3=NC[C@H](Cc4ccc(O)cc4)N3C[C@H]2Cc2ccc(O)cc2)cc1Br	0.1	25.7	8.0	-0.2	29.3*	11.9
C[C@@H]1CN([C@@H](C)CO)C(=O)c2cc(NC(=O)CCC(F)(F)F)ccc2O[C@@H](C)CCCCO[C@@H]1CN(C)Cc1ccc(C(F)(F)F)cc1	-0.9	-38.1	-0.3	28.4	2.7	-4.0
Cc1ccc(S(=O)(=O)NCC(=O)N2CCC(C)CC2)cc1	0.3	-12.7	0.7	-5.8	48.4*	-5.6
SMILES	Xi reactivation	RAD52 inh	Casp6 inh	S100A4 inh HTS	AF4-AF9 inh	RAD54 inh
O=C1NC(Cc2ccc(O)cc2)c2nc3ccc(Br)cc3c(=O)n2-c2ncccc21 (stereo not given)	0.3	-3.9	40.5*	1.3	6.4	.
CO[C@H]1CN(C)C(=O)c2cc(NC(=O)Nc3cc(Cl)cc(Cl)c3)ccc2OC[C@H](C)NC[C@H]1C	0.0	33.4	.	.	.	.
S=C(Nc1ccc2nsnc2c1)N1CCCCC1	0.0	-5.2	47.2*	3.9	-15.3	.
c1ccc(-c2cnn3c(-c4ccccc4)c(-c4ccccc4)nc3n2)cc1	98.9*	.	.	.	.	.
C[C@H](CO)N1C[C@H](C)[C@@H](CN(C)CC2CC2)Oc2ccc(NS(=O)(=O)c3ccc(F)cc3)cc2CC1=O	0.0	4.8	-10.7	0.6	1.1	-1.8
COc1ccc(NS(=O)(=O)c2cc(NC(=O)CCNC(=O)c3ccco3)ccc2OC)cc1	0.0	5.7	1.1	-3.8	25.5*	-4.1
COc1ccc(N2CCCC2)c(NC(=O)c2ccc([N+](=O)[O-])o2)c1	0.0	-19.9	4.3	0.6	32.2*	9.3
CN(C)CC(=O)N1CCCCN2[C@@H](CO)[C@@H](c3ccc(/C=C/c4ccccc4)cc3)[C@@H]2C1	0.4	70.5*	3.7	1.5	3.8	20.0
O=C1C=CC2=C3c4cc(O)c(O)cc4CC3(O)COC2=C1O (stereo not given)	.	-2.8	84.9*	-11.5	2.2	9.9
CN(C)CC#Cc1ccc([C@H]2[C@@H](CO)N3CCCCN(CC4CC4)C[C@@H]23)cc1	0.0	60.9*	-0.3	-0.5	18.4	-8.7
Cc1cc(OC(=O)c2ccc(Cl)cc2Cl)c([N+](=O)[O-])c(=O)[nH]1	0.0	-11.5	9.2	-1.8	36.9*	-3.9
Cc1cc(=O)oc(C)c1C(=O)NNC(=O)C1(C)CC1Br (stereo not given)	0.5	-9.0	-0.7	1.4	0.1	-9.3
COc1cccc(CNC(=O)CN(C)S(=O)(=O)c2ccc3c(c2)CC(C)N3C(C)=O)c1 (stereo not given)	0.0	-2.3	-9.4	-10.1	-2.4	-11.2
C[C@@H]1CCCCO[C@H](CN(C)C)[C@@H](C)CN([C@H](C)CO)C(=O)c2cc(NC(=O)Cc3ccccc3)ccc2O1	0.0	.	.	.	.	.
CCC(=O)N1[C@@H](CO)[C@@H](c2ccc(-c3ccccc3)cc2)[C@@H]1CN(C)C(C)=O	0.1	.	.	.	.	1.2
COc1ccc(CN(C)C[C@H]2Oc3ccc(NC(=O)C4CCCCC4)cc3CC(=O)N([C@H](C)CO)C[C@@H]2C)cc1	.	13.1	6.0	-1.7	3.2	-2.9
O=C(O)C[C@H]1CC[C@@H]2[C@H](COC[C@@H](O)CN2S(=O)(=O)c2ccc(Oc3ccccc3)cc2)O1	0.2	-15.7	10.2	-0.6	-3.1	-8.9
Cc1ccc(NC(=O)CN2C(=O)S/C(=C\c3cc(C)n(-c4cccc(C(=O)O)c4)c3C)C2=O)cc1	0.1	-24.6	39.3*	41.8	0.2	.
CCc1cccc(NC(=O)CCS(=O)(=O)c2ccc(Br)cc2)c1	0.0	-12.0	71.5*	-7.0	-5.2	4.2

Screening data from PubChem.
